Values after ≈ are worked out from the molar mass of the structure shown.
Experiments:
[1] = target: T1, Catechol 2,3-dioxygenase (Stenotrophomonas maltophilia) (UniProt A7LB47); assay: Induction of catechol 2,3-dioxygenase activity in ampN deficient Stenotrophomonas maltophilia KJ harboring ampG gene with xylE-Gmomega cassette insertion at 20 ug/ml
T1 sequence (whole entry): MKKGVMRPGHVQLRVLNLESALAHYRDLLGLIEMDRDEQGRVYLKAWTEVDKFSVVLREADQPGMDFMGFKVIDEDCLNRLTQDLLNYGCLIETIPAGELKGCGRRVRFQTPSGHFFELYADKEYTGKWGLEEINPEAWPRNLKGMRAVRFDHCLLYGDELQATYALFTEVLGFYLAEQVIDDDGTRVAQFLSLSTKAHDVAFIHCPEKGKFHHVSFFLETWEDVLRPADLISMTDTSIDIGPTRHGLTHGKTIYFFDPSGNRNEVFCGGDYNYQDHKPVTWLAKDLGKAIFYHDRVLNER
Method in brief: (§1)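 C23O (xylE product) activity assayed in intact cells, with cefuroxime 20 μg/ml as inducer. Rate calculated with extinction coefficient 44,000 M−1 cm−1. One unit (Uc) converts 1 nmol substrate/min. Specific activity given as Uc/OD450. Plasmids were introduced into S. maltophilia by conjugation and confirmed by colony PCR.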

[2] = system: Stenotrophomonas maltophilia; assay: Antimicrobial activity against ampN deficient Stenotrophomonas maltophilia KJ by agar dilution method; assay type: functional
Method in brief: (§2)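 MICs were determined in triplicate by standard 2-fold serial agar dilution, following CLSI guidelines.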

[3] = target: T1, Catechol 2,3-dioxygenase (Stenotrophomonas maltophilia); assay: Induction of catechol 2,3-dioxygenase activity in Stenotrophomonas maltophilia KJN1 harboring ampN with xylE-Gmomega cassette insertion at 20 ug/ml; method in brief: as §1
[4] = target: T1, Catechol 2,3-dioxygenase (Stenotrophomonas maltophilia); assay: Induction of catechol 2,3-dioxygenase activity in Stenotrophomonas maltophilia KJN2 harboring ampN with xylE-Gmomega cassette insertion at 20 ug/ml; method in brief: as §1
[5] = target: T1, Catechol 2,3-dioxygenase (Stenotrophomonas maltophilia); assay: Induction of catechol 2,3-dioxygenase activity in Stenotrophomonas maltophilia KJG harboring ampG with xylE-Gmomega cassette insertion at 20 ug/ml; method in brief: as §1
[6] = target: T1, Catechol 2,3-dioxygenase (Stenotrophomonas maltophilia); assay: Induction of catechol 2,3-dioxygenase activity in ampN deficient Stenotrophomonas maltophilia KJ harboring pRK415 and ampG gene with xylE-Gmomega cassette insertion at 20 ug/ml; method in brief: as §1
[7] = target: T1, Catechol 2,3-dioxygenase (Stenotrophomonas maltophilia); assay: Induction of catechol 2,3-dioxygenase activity in ampN deficient Stenotrophomonas maltophilia KJ harboring pRK-N and ampG gene with xylE-Gmomega cassette insertion at 20 ug/ml; method in brief: as §1
[8] = target: T1, Catechol 2,3-dioxygenase (Stenotrophomonas maltophilia); assay: Induction of catechol 2,3-dioxygenase activity in ampN deficient Stenotrophomonas maltophilia KJ harboring pRK-G and ampG gene with xylE-Gmomega cassette insertion at 20 ug/ml; method in brief: as §1
[9] = target: T1, Catechol 2,3-dioxygenase (Stenotrophomonas maltophilia); assay: Induction of catechol 2,3-dioxygenase activity in ampN deficient Stenotrophomonas maltophilia KJ harboring pRK-NG and ampG gene with xylE-Gmomega cassette insertion at 20 ug/ml; method in brief: as §1
[10] = target: T1, Catechol 2,3-dioxygenase (Stenotrophomonas maltophilia); assay: Induction of catechol 2,3-dioxygenase activity in Stenotrophomonas maltophilia KJ harboring pRK415 plasmid at 20 ug/ml; method in brief: as §1
[11] = target: T1, Catechol 2,3-dioxygenase (Stenotrophomonas maltophilia); assay: Induction of catechol 2,3-dioxygenase activity in Stenotrophomonas maltophilia KJ harboring pRKF1 plasmid at 20 ug/ml; method in brief: as §1
[12] = target: T1, Catechol 2,3-dioxygenase (Stenotrophomonas maltophilia); assay: Induction of catechol 2,3-dioxygenase activity in Stenotrophomonas maltophilia KJ harboring pRKF2 plasmid at 20 ug/ml; method in brief: as §1
[13] = target: T1, Catechol 2,3-dioxygenase (Stenotrophomonas maltophilia); assay: Induction of catechol 2,3-dioxygenase activity in Stenotrophomonas maltophilia KJ harboring pRKF3 plasmid at 20 ug/ml; method in brief: as §1
[14] = target: T1, Catechol 2,3-dioxygenase (Stenotrophomonas maltophilia); assay: Induction of catechol 2,3-dioxygenase activity in Stenotrophomonas maltophilia KJ harboring pRKF4 plasmid at 20 ug/ml; method in brief: as §1
[15] = target: T1, Catechol 2,3-dioxygenase (Stenotrophomonas maltophilia); assay: Induction of catechol 2,3-dioxygenase activity in Stenotrophomonas maltophilia KJ harboring pRKF5 plasmid at 20 ug/ml; method in brief: as §1
[16] = target: T1, Catechol 2,3-dioxygenase (Stenotrophomonas maltophilia); assay: Induction of catechol 2,3-dioxygenase activity in Stenotrophomonas maltophilia KJ harboring pRKF6 plasmid at 20 ug/ml; method in brief: as §1
[17] = system: Stenotrophomonas maltophilia; assay: Induction of beta-lactamase activity in Stenotrophomonas maltophilia KJ at 20 ug/ml
Method in brief: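 Cefuroxime 20 μg/ml added as inducer. β-lactamase activity read by nitrocefin hydrolysis at 486 nm (ε 20,500 M−1 cm−1). Specific activity given as nmol nitrocefin hydrolyzed/min/mg protein. Protein measured by Bio-Rad assay against a BSA standard. L1 versus L2 split by the modified nitrocefin-EDTA method.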

[18] = system: Stenotrophomonas maltophilia; assay: Induction of beta-lactamase activity in Stenotrophomonas maltophilia KJN1 harboring ampN with xylE-Gmomega cassette insertion at 20 ug/ml
Method in brief: (§3)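 Cells were induced with cefuroxime at 20 μg/ml. β-Lactamase activity was measured as nitrocefin hydrolysis at 486 nm, using ε 20,500 M−1 cm−1. Specific activity is nmol nitrocefin hydrolysed/min/mg protein. Protein was measured by dye-binding assay against a BSA standard. Basal and induced activities are both reported.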

[19] = system: Stenotrophomonas maltophilia; assay: Induction of beta-lactamase activity in Stenotrophomonas maltophilia KJN2 harboring ampN with xylE-Gmomega cassette insertion at 20 ug/ml; method in brief: as §3
[20] = system: Stenotrophomonas maltophilia; assay: Induction of beta-lactamase activity in Stenotrophomonas maltophilia KJG harboring ampG with xylE-Gmomega cassette insertion at 20 ug/ml; method in brief: as §3
[21] = system: Stenotrophomonas maltophilia; assay: Induction of beta-lactamase activity in ampN deficient Stenotrophomonas maltophilia KJ harboring ampG gene with xylE-Gmomega cassette insertion at 20 ug/ml; method in brief: as §3
[22] = system: Stenotrophomonas maltophilia; assay: Induction of beta-lactamase activity in ampN deficient Stenotrophomonas maltophilia KJ at 20 ug/ml; method in brief: as §3
[23] = system: Stenotrophomonas maltophilia; assay: Induction of beta-lactamase activity in Stenotrophomonas maltophilia KJ harboring pRK415 plasmid at 20 ug/ml; method in brief: as §3
[24] = system: Stenotrophomonas maltophilia; assay: Induction of beta-lactamase activity in Stenotrophomonas maltophilia KJ harboring pRK-NG plasmid at 20 ug/ml; method in brief: as §3
[25] = system: Stenotrophomonas maltophilia; assay: Induction of beta lactamase activity in Stenotrophomonas maltophilia KJN2 harboring pRK415 and ampN with xylE-Gmomega cassette insertion at 20 ug/ml; method in brief: as §3
[26] = system: Stenotrophomonas maltophilia; assay: Induction of beta lactamase activity in Stenotrophomonas maltophilia KJN2 harboring pRK-NG and ampN with xylE-Gmomega cassette insertion at 20 ug/ml; method in brief: as §3
[27] = system: Stenotrophomonas maltophilia; assay: Induction of beta lactamase activity in Stenotrophomonas maltophilia KJN2 harboring pRK-G and ampN with xylE-Gmomega cassette insertion at 20 ug/ml; method in brief: as §3
[28] = system: Stenotrophomonas maltophilia; assay: Induction of beta lactamase activity in Stenotrophomonas maltophilia KJN2 harboring pRK-EcG and ampN with xylE-Gmomega cassette insertion at 20 ug/ml; method in brief: as §3
[29] = system: Stenotrophomonas maltophilia; assay: Antimicrobial activity against Stenotrophomonas maltophilia KJ by agar dilution method; assay type: functional; method in brief: as §2
[30] = system: Stenotrophomonas maltophilia; assay: Antimicrobial activity against Stenotrophomonas maltophilia KJN1 harboring ampN with xylE-Gmomega cassette insertion by agar dilution method; assay type: functional; method in brief: as §2
[31] = system: Stenotrophomonas maltophilia; assay: Antimicrobial activity against Stenotrophomonas maltophilia KJN2 harboring ampN with xylE-Gmomega cassette insertion by agar dilution method; assay type: functional; method in brief: as §2
[32] = system: Stenotrophomonas maltophilia; assay: Antimicrobial activity against Stenotrophomonas maltophilia KJG harboring ampG with xylE-Gmomega cassette insertion by agar dilution method; assay type: functional; method in brief: as §2
[33] = system: Stenotrophomonas maltophilia; assay: Antimicrobial activity against ampN deficient Stenotrophomonas maltophilia KJ harboring ampG with xylE-Gmomega cassette insertion by agar dilution method; assay type: functional; method in brief: as §2
[34] = system: Stenotrophomonas maltophilia; assay: Antimicrobial activity against Stenotrophomonas maltophilia KJN2 harboring pRK415 plasmid and ampN with xylE-Gmomega cassette insertion by agar dilution method; assay type: functional; method in brief: as §2
[35] = system: Stenotrophomonas maltophilia; assay: Antimicrobial activity against Stenotrophomonas maltophilia KJN2 harboring pRK-G plasmid and ampN with xylE-Gmomega cassette insertion by agar dilution method; assay type: functional; method in brief: as §2
[36] = system: Stenotrophomonas maltophilia; assay: Antimicrobial activity against Stenotrophomonas maltophilia KJN2 harboring pRK-NG plasmid and ampN with xylE-Gmomega cassette insertion by agar dilution method; assay type: functional; method in brief: as §2
[37] = system: Stenotrophomonas maltophilia; assay: Antimicrobial activity against Stenotrophomonas maltophilia KJN2 harboring pRK-EcG plasmid and ampN with xylE-Gmomega cassette insertion by agar dilution method; assay type: functional; method in brief: as §2
[38] = system: Stenotrophomonas maltophilia; assay: Antimicrobial activity against Stenotrophomonas maltophilia KJN2 harboring ampN with xylE-Gmomega cassette insertion by Etest; assay type: functional
Method in brief: (§4)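 Imipenem and meropenem MICs were read from Etest strips, following the manufacturer's instructions.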

[39] = system: Stenotrophomonas maltophilia; assay: Antimicrobial activity against Stenotrophomonas maltophilia KJG harboring ampG with xylE-Gmomega cassette insertion by Etest; assay type: functional; method in brief: as §4
[40] = system: Stenotrophomonas maltophilia; assay: Antimicrobial activity against ampN deficient Stenotrophomonas maltophilia KJ by Etest; assay type: functional; method in brief: as §4
[41] = system: Stenotrophomonas maltophilia; assay: Antimicrobial activity against ampN deficient Stenotrophomonas maltophilia KJ harboring ampG with xylE-Gmomega cassette insertion by Etest; assay type: functional; method in brief: as §4
[42] = system: Stenotrophomonas maltophilia; assay: Antimicrobial activity against Stenotrophomonas maltophilia KJN2 harboring pRK415 plasmid and ampN with xylE-Gmomega cassette insertion by Etest; assay type: functional; method in brief: as §4
[43] = system: Stenotrophomonas maltophilia; assay: Antimicrobial activity against Stenotrophomonas maltophilia KJN2 harboring pRK-G plasmid and ampN with xylE-Gmomega cassette insertion by Etest; assay type: functional; method in brief: as §4
[44] = system: Stenotrophomonas maltophilia; assay: Antimicrobial activity against Stenotrophomonas maltophilia KJN2 harboring pRK-NG plasmid and ampN with xylE-Gmomega cassette insertion by Etest; assay type: functional; method in brief: as §4
[45] = system: Stenotrophomonas maltophilia; assay: Antimicrobial activity against Stenotrophomonas maltophilia KJN2 harboring pRK-EcG plasmid and ampN with xylE-Gmomega cassette insertion by Etest; assay type: functional; method in brief: as §4
[46] = system: Stenotrophomonas maltophilia; assay: Antimicrobial activity against Stenotrophomonas maltophilia KJ by Etest; assay type: functional; method in brief: as §4
[47] = system: Stenotrophomonas maltophilia; assay: Antimicrobial activity against Stenotrophomonas maltophilia KJN1 harboring ampN with xylE-Gmomega cassette insertion by Etest; assay type: functional; method in brief: as §4

SMILES: CO/N=C(\C(=O)N[C@@H]1C(=O)N2C(C(=O)O)=C(COC(N)=O)CS[C@H]12)c1ccco1 [CEFUROXIME]
- Activity (nmol/min/OD450) [1]: 4
- MIC [2]: 32 µg/mL (≈ 75.4 µM)
- Activity (nmol/min/OD450) [3]: 4
- Activity (nmol/min/OD450) [4]: 39
- Activity (nmol/min/OD450) [5]: 41
- Activity (nmol/min/OD450) [6]: 5
- Activity (nmol/min/OD450) [7]: 5
- Activity (nmol/min/OD450) [8]: 4
- Activity (nmol/min/OD450) [9]: 5
- Activity (nmol/min/OD450) [10]: 0
- Activity (nmol/min/OD450) [11]: 6
- Activity (nmol/min/OD450) [12]: 50
- Activity (nmol/min/OD450) [13]: 6
- Activity (nmol/min/OD450) [14]: 45
- Activity (nmol/min/OD450) [15]: 6
- Activity (nmol/min/OD450) [16]: 8
- Activity [17]: 1520 U/mg
- Activity [18]: 5 U/mg
- Activity [19]: 5 U/mg
- Activity [20]: 6 U/mg
- Activity [21]: 3 U/mg
- Activity [22]: 6 U/mg
- Activity [23]: 1740 U/mg
- Activity [24]: 1620 U/mg
- Activity [25]: 18 U/mg
- Activity [26]: 1450 U/mg
- Activity [27]: 12 U/mg
- Activity [28]: 882 U/mg
- MIC [29]: > 1020 µg/mL
- MIC [30]: 32 µg/mL (≈ 75.4 µM)
- MIC [31]: 32 µg/mL (≈ 75.4 µM)
- MIC [32]: 32 µg/mL (≈ 75.4 µM)
- MIC [33]: 32 µg/mL (≈ 75.4 µM)
- MIC [34]: 32 µg/mL (≈ 75.4 µM)
- MIC [35]: 64 µg/mL (≈ 151 µM)
- MIC [36]: > 1020 µg/mL
- MIC [37]: > 1020 µg/mL

SMILES: C[C@@H](O)[C@H]1C(=O)N2C(C(=O)O)=C(S[C@@H]3CN[C@H](C(=O)N(C)C)C3)[C@H](C)[C@H]12 [MEROPENEM]
- MIC [38]: 0.38 µg/mL (≈ 0.991 µM)
- MIC [39]: 0.38 µg/mL (≈ 0.991 µM)
- MIC [40]: 0.38 µg/mL (≈ 0.991 µM)
- MIC [41]: 0.38 µg/mL (≈ 0.991 µM)
- MIC [42]: 0.5 µg/mL (≈ 1.3 µM)
- MIC [43]: 0.75 µg/mL (≈ 1.96 µM)
- MIC [44]: > 32 µg/mL
- MIC [45]: > 32 µg/mL
- MIC [46]: > 32 µg/mL
- MIC [47]: 0.5 µg/mL (≈ 1.3 µM)
